The text below walks through data of ChEMBL document CHEMBL1806387, “Discovery of 1,2,4-thiadiazolidine-3,5-dione analogs that exhibit unusual and selective rapid cell death kinetics against acute myelogenous leukemia cells in culture” (Bioorg Med Chem Lett, 2011).

The nature of data set [1]: Cytotoxicity against human hematopoietic stem cells assessed as reduction of cell viability after 24 hrs by Annexin V-Fluorescein isothiocyanate and 7-aminoactinomycin D staining. The format is cell-based.
The test system of data set [2] is MV4-11. As to the kind of experiment: Cytotoxicity against human MV411 cells assessed as reduction of cell viability at 20 uM after 2 hrs by Annexin V-Fluorescein isothiocyanate and 7-aminoactinomycin D staining. The format is functional, cell-based. A digest of the protocol:
(§1)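 MV4-11 cells (ATCC) seeded at 300,000 cells/mL in IMDM with 10% FBS and exposed to compound for the stated time in time-course runs. Cells stained with Annexin V-FITC plus 7-AAD and read by flow cytometry 15 minutes later. Viability is the Annexin V-negative/7-AAD-negative fraction, expressed relative to untreated control.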

The subject of data set [3] is MV4-11. Put plainly: Cytotoxicity against human MV411 cells after 24 hrs by Annexin V-Fluorescein isothiocyanate and 7-aminoactinomycin D staining. Format: functional. The conditions noted are these: MV4-11, 24 h, read-out: LD50 (the source's name). A digest of the protocol: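 MV4-11 human AML cells (ATCC) seeded at 300,000 cells/mL in IMDM with 10% FBS. Cells exposed to at least 4 concentrations for 24 hours. Stained with Annexin V-FITC and 7-AAD, then run on flow cytometry (BD LSRII) 15 minutes later. Viable cells gated as Annexin V-negative/7-AAD-negative and expressed as percent of untreated control.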

Data set [4] has as its system MV4-11. Put plainly: Cytotoxicity against human MV411 cells assessed as reduction of cell viability at 10 uM after 30 mins by Annexin V-Fluorescein isothiocyanate and 7-aminoactinomycin D staining. The format is functional, cell-based. In outline: as §1
The subject of data set [5] is MV4-11. Put plainly: Cytotoxicity against human MV411 cells assessed as reduction of cell viability at 5 uM after 1 to 2 hrs by Annexin V-Fluorescein isothiocyanate and 7-aminoactinomycin D staining. The format is functional, cell-based. In outline: as §1
Data set [6] has as its system MV4-11. Put plainly: Cytotoxicity against human MV411 cells assessed as reduction of cell viability at 5 uM after 30 mins by Annexin V-Fluorescein isothiocyanate and 7-aminoactinomycin D staining. Format: functional. In outline:
as §1

In data set [7] the test system is MV4-11. Put plainly: Cytotoxicity against human MV411 cells assessed as reduction of cell viability at 10 uM after 2 hrs by Annexin V-Fluorescein isothiocyanate and 7-aminoactinomycin D staining. Format: functional, cell-based. A digest of the protocol: as §1
The test system of data set [8] is MV4-11. As to the kind of experiment: Cytotoxicity against human MV411 cells assessed as reduction of cell viability at 5 uM after 24 hrs by Annexin V-Fluorescein isothiocyanate and 7-aminoactinomycin D staining. The format is functional, cell-based. In outline:
as §1

The test system of data set [9] is MV4-11. Put plainly: Cytotoxicity against human MV411 cells assessed as reduction of cell viability at 20 uM after 30 mins by Annexin V-Fluorescein isothiocyanate and 7-aminoactinomycin D staining. Format: functional. A digest of the protocol: as §1
Data set [10] concerns MV4-11. As to the kind of experiment: Cytotoxicity against human MV411 cells assessed as reduction of cell viability at 10 uM after 24 hrs by Annexin V-Fluorescein isothiocyanate and 7-aminoactinomycin D staining. The format is functional, cell-based. A digest of the protocol:
as §1

Active and inactive are the calls of the source. The calls are words filed in the database; no cut-off is given here.

As for `Cn1sc(=O)n(Cc2ccccc2)c1=O`, in data set [1], the Activity result is listed as “Non-toxic”. Besides, the result in data set [2] was Active. The CC50 in data set [3] was found to be 4.01 µM.

Regarding `O=c1sn(CCCl)c(=O)n1Cc1ccccc1`, the Activity entry in [1] is “Non-toxic”. In addition, the outcome in [4] and in data set [5] was Active. The CC50 in data set [3] amounted to 2.03 µM.

`CCCn1sc(=O)n(Cc2ccccc2)c1=O`: in [1], the Activity entry is listed as “Non-toxic”. The CC50 in [3] came out at 11.6 µM.

`Cl.NCc1ccc(Cn2c(=O)sn(CCCl)c2=O)cc1`: the Activity result in data set [1] is “Non-toxic”. Besides, in [3], the CC50 was found to be 3.01 µM.

Regarding `CCn1sc(=O)n(Cc2ccccc2)c1=O` [KRM-7777], in data set [1], the Activity result is recorded as “Non-toxic”. In addition, the CC50 in data set [3] was 9.21 µM.

On to `CCn1sc(=O)n(Cc2ccc(CN)cc2)c1=O.Cl`, for which the Activity entry in data set [1] is “Non-toxic”. Moreover, the CC50 in data set [3] came to 15.5 µM.

Take `Cl.NCc1cccc(Cn2c(=O)sn(CCCl)c2=O)c1`: the Activity entry in data set [1] is on record as “Non-toxic”. Further, in data set [3], the CC50 was 4.4 µM.

On to `C=CCn1sc(=O)n(Cc2ccc(CN)cc2)c1=O.Cl`, for which the Activity result in [1] is “Non-toxic”. Further, in [3], the CC50 worked out at 6.7 µM.

Turning to `O=c1sn(CCBr)c(=O)n1Cc1ccccc1`, the Activity result was “Non-toxic” in [1] and 50% in data set [6]. Besides, in data set [3], the CC50 is 3.5 µM. For the same compound, the result in [7] was Active.

Take `O=C([O-])c1ccc(Cn2c(=O)sn(CCCl)c2=O)cc1.[Na+]`: in [1], the Activity entry is “Non-toxic”. In addition, in data set [3], the CC50 was over 20 µM.

As for `C=CCn1sc(=O)n(Cc2ccccc2)c1=O`, the figures for the Activity result in data set [1] and in data set [9] were “Non-toxic” and 50%, respectively. For the same compound, the result in [2] and in [10] was Active. Besides, the outcome in data set [8] was inactive. The CC50 in [3] came to 9.2 µM.

On to `Cl.NCc1ccc(Cn2c(=O)sn(CCBr)c2=O)cc1`, for which the Activity result in data set [1] is listed as “Non-toxic”. The CC50 in data set [3] was 4.51 µM.
